Measured values taken from ChEMBL document CHEMBL4732233, “Faropenem reacts with serine and metallo-β-lactamases to give multiple products” (Eur J Med Chem, 2021).

Tests used:
[1] = Inhibition of KPC-2 (unknown origin); set-up: species or system Bacteria
Bacteria [2] = tested on: Bacteria
[3] = Drug metabolism assessed as NDM-1 (unknown origin)-mediated compound hydrolysis by measuring (S)-2-((1S,2R)-1-carboxy-2-hydroxypropyl)-5-(4-hydroxybutylidene)-2,5-dihydrothiazole-4-carboxylic acid formation at 5 mM incubated for 5 mins by 1H-NMR based analysis; format: ADME; settings: bacteria, 5000 µM
Outline: (§1)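 NDM-1 used at 5 μM with 5 mM faropenem, 5 min incubation, in 50 mM sodium phosphate, pH 7.5, 10% (v/v) D2O. Degradation products monitored by 700 MHz 1H NMR via methyl group signals.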

[4] = Drug metabolism assessed as KPC-2 (unknown origin)-mediated compound hydrolysis by measuring (S)-2-((1S,2R)-1-carboxy-2-hydroxypropyl)-5-((R)-tetrahydrofuran-2-yl)-2,3-dihydrothiazole-4-carboxylic acid formation at 5 mM incubated for 72 mins by 1H-NMR based analysis; format: ADME; settings: bacteria, 1.2 h, 5000 µM
[5] = Drug metabolism assessed as VIM-1 (unknown origin)-mediated compound hydrolysis by measuring (R)-2-((1S,2R)-1-carboxy-2-hydroxypropyl)-5-((R)-tetrahydrofuran-2-yl)-2,3-dihydrothiazole-4-carboxylic acid formation at 5 mM incubated for 5 mins by 1H-NMR based analysis; format: ADME; settings: bacteria, 5000 µM
Bacteria [6] = tested on: Bacteria; remark: listed apart in the source
[7] = Drug metabolism assessed as NDM-1 (unknown origin)-mediated compound hydrolysis by measuring (S)-2-((1S,2R)-1-carboxy-2-hydroxypropyl)-5-((R)-tetrahydrofuran-2-yl)-2,3-dihydrothiazole-4-carboxylic acid formation at 5 mM incubated for 5 mins by 1H-NMR based analysis; format: ADME; settings: bacteria, 5000 µM; outline: as §1
Bacteria [8] = tested on: Bacteria; remark: listed apart in the source
[9] = Drug metabolism assessed as OXA-48 (unknown origin)-mediated compound hydrolysis by measuring (R)-2-((1S,2R)-1-carboxy-2-hydroxypropyl)-5-((R)-tetrahydrofuran-2-yl)-2,3-dihydrothiazole-4-carboxylic acid formation at 5 mM incubated for 55 mins by 1H-NMR based analysis; format: ADME; settings: bacteria, 5000 µM
Outline: (§2)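 Reaction of OXA-48 (5 μM) with 5 mM faropenem for 55 min in 50 mM sodium phosphate pH 7.5, 10% (v/v) D2O. Products assigned from methyl group resonances in 700 MHz 1H NMR spectra.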

[10] = Drug metabolism assessed as KPC-2 (unknown origin)-mediated compound hydrolysis by measuring (S)-2-((1S,2R)-1-carboxy-2-hydroxypropyl)-5-(4-hydroxybutylidene)-2,5-dihydrothiazole-4-carboxylic acid formation at 5 mM incubated for 72 mins by 1H-NMR based analysis; format: ADME; settings: bacteria, 1.2 h, 5000 µM
[11] = Drug metabolism assessed as OXA-48 (unknown origin)-mediated compound hydrolysis by measuring (S)-2-((1S,2R)-1-carboxy-2-hydroxypropyl)-5-((R)-tetrahydrofuran-2-yl)-2,3-dihydrothiazole-4-carboxylic acid formation at 5 mM incubated for 55 mins by 1H-NMR based analysis; format: ADME; settings: bacteria, 5000 µM; outline: as §2
[12] = tested on: Mycobacterium tuberculosis H37Rv
[13] = Drug metabolism assessed as OXA10 (unknown origin)-mediated compound hydrolysis by measuring (R)-2-((1S,2R)-1-carboxy-2-hydroxypropyl)-5-(4-hydroxybutylidene)-2,5-dihydrothiazole-4-carboxylic acid formation at 5 mM incubated for 16 hrs by 1H-NMR based analysis; format: ADME; settings: bacteria, 5000 µM
Outline: (§3)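 OXA-10 at 5 μM with 5 mM faropenem, incubated 16 h in 50 mM sodium phosphate, pH 7.5, 10% (v/v) D2O. Product formation read by 1H NMR (700 MHz) methyl group resonances.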

[14] = Drug metabolism assessed as OXA-23 (unknown origin)-mediated compound hydrolysis by measuring (S)-2-((1S,2R)-1-carboxy-2-hydroxypropyl)-5-(4-hydroxybutylidene)-2,5-dihydrothiazole-4-carboxylic acid formation at 2 mM incubated for 15 mins by 1H-NMR based analysis; format: ADME; settings: bacteria, 0.25 h, 2000 µM
[15] = Drug metabolism assessed as VIM-2 (unknown origin)-mediated compound hydrolysis by measuring (2R)-2-((1S,2R)-1-carboxy-2-hydroxypropyl)-5-((R)-tetrahydrofuran-2-yl)-2,5-dihydrothiazole-4-carboxylic acid formation at 5 mM incubated for 5 mins by 1H-NMR based analysis; format: ADME; settings: bacteria, 5000 µM
[16] = Drug metabolism assessed as OXA-48 (unknown origin)-mediated compound hydrolysis by measuring (S)-2-((1S,2R)-1-carboxy-2-hydroxypropyl)-5-(4-hydroxybutylidene)-2,5-dihydrothiazole-4-carboxylic acid formation at 5 mM incubated for 55 mins by 1H-NMR based analysis; format: ADME; settings: bacteria, 5000 µM; outline: as §2
[17] = Drug metabolism assessed as VIM-1 (unknown origin)-mediated compound hydrolysis by measuring (R)-2-((1S,2R)-1-carboxy-2-hydroxypropyl)-5-(4-hydroxybutylidene)-2,5-dihydrothiazole-4-carboxylic acid formation at 5 mM incubated for 5 mins by 1H-NMR based analysis; format: ADME; settings: bacteria, 5000 µM
[18] = Drug metabolism assessed as OXA-23 (unknown origin)-mediated compound hydrolysis by measuring (S)-2-((1S,2R)-1-carboxy-2-hydroxypropyl)-5-((R)-tetrahydrofuran-2-yl)-2,3-dihydrothiazole-4-carboxylic acid formation at 2 mM incubated for 15 mins by 1H-NMR based analysis; format: ADME; settings: bacteria, 0.25 h, 2000 µM
[19] = Drug metabolism assessed as L1 (unknown origin)-mediated compound hydrolysis by measuring (S)-2-((1S,2R)-1-carboxy-2-hydroxypropyl)-5-(4-hydroxybutylidene)-2,5-dihydrothiazole-4-carboxylic acid formation at 5 mM incubated for 5 mins by 1H-NMR based analysis; format: ADME; settings: bacteria, 5000 µM
Outline: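 L1 enzyme (125 nM) reacted with 5 mM faropenem for 5 min in 50 mM sodium phosphate pH 7.5 containing 10% (v/v) D2O. Product species assigned by 1H NMR (700 MHz) methyl resonances.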

[20] = Drug metabolism assessed as VIM-1 (unknown origin)-mediated compound hydrolysis by measuring (S)-2-((1S,2R)-1-carboxy-2-hydroxypropyl)-5-(4-hydroxybutylidene)-2,5-dihydrothiazole-4-carboxylic acid formation at 5 mM incubated for 5 mins by 1H-NMR based analysis; format: ADME; settings: bacteria, 5000 µM
Bacteria [21] = tested on: Bacteria; remark: listed apart in the source
Bradyrhizobium japonicum = settings: USDA110
[22] = Drug metabolism assessed as KPC-2 (unknown origin)-mediated compound hydrolysis by measuring (R)-2-((1S,2R)-1-carboxy-2-hydroxypropyl)-5-(4-hydroxybutylidene)-2,5-dihydrothiazole-4-carboxylic acid formation at 5 mM incubated for 72 mins by 1H-NMR based analysis; format: ADME; settings: bacteria, 1.2 h, 5000 µM
[23] = Drug metabolism assessed as VIM-2 (unknown origin)-mediated compound hydrolysis by measuring (R)-2-((1S,2R)-1-carboxy-2-hydroxypropyl)-5-((R)-tetrahydrofuran-2-yl)-2,3-dihydrothiazole-4-carboxylic acid formation at 5 mM incubated for 5 mins by 1H-NMR based analysis; format: ADME; settings: bacteria, 5000 µM
[24] = Drug metabolism assessed as OXA10 (unknown origin)-mediated compound hydrolysis by measuring (S)-2-((1S,2R)-1-carboxy-2-hydroxypropyl)-5-((R)-tetrahydrofuran-2-yl)-2,3-dihydrothiazole-4-carboxylic acid formation at 5 mM incubated for 16 hrs by 1H-NMR based analysis; format: ADME; settings: bacteria, 5000 µM; outline: as §3

Compound: C[C@@H](O)[C@H]1C(=O)N2C(C(=O)O)=C([C@H]3CCCO3)S[C@H]12 [FAROPENEM]
- Ki [1]: 44.1 µM
- Km (Bacteria [2]): 5.11 µM
- Drug metabolism [3]: Metabolite_Detected
- Drug metabolism [4]: Metabolite_Detected
- Drug metabolism [5]: Metabolite_Detected
- kcat (Bacteria [6]): 36.7 s⁻¹
- Drug metabolism [7]: Metabolite_Detected
- kcat/Km (Bacteria [8]): 220000 M⁻¹ s⁻¹
- Drug metabolism [9]: Metabolite_Detected
- Drug metabolism [10]: Metabolite_Detected
- Drug metabolism [11]: Metabolite_Detected
- kcat [12]: 0.91 s⁻¹
- Drug metabolism [13]: Metabolite_Detected
- Drug metabolism [14]: Metabolite_Detected
- Drug metabolism [15]: Metabolite_Detected
- Drug metabolism [16]: Metabolite_Detected
- Drug metabolism [17]: Metabolite_Detected
- Drug metabolism [18]: Metabolite_Detected
- Drug metabolism [19]: Metabolite_Detected
- Drug metabolism [20]: Metabolite_Detected
- kcat (Bacteria [21]): 3.71 s⁻¹
- kcat/Km (Bradyrhizobium japonicum): 8000 M⁻¹ s⁻¹
- kcat/Km (Klebsiella pneumoniae): 150000 M⁻¹ s⁻¹
- Drug metabolism [22]: Metabolite_Detected
- Drug metabolism [23]: Metabolite_Detected
- Drug metabolism [24]: Metabolite_Detected
